Screening data as filed in PubChem BioAssay.
TROY NFkB inh – inhibitors of TROY-driven NF-kB signaling, primary screen, Q293 LMP1-TROYcd cells, NF-kB luciferase, uHTS; Q293 LMP1-TROYcd NF-kB luciferase reporter, 4 h; inhibition, % at 10 µM; 360,000 tested, 0.98% active; AID 1347056, 2019;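 active means compounds whose plate-normalised and pattern-corrected inhibition of the luciferase reporter signal at the single screening dose is 50% or more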
NR2E3 ag-1 – NR2E3 agonists in two-hybrid cells, primary screen, cell-based, luminescence, CHO-S, Gal4-NCOR/VP16-NR2E3. Photoreceptor-specific nuclear receptor (Homo sapiens), Q9Y5X4. luciferase. inhibition of corepressor binding, % at 3.98 µM. 360,000 tested, 0.35% active. AID 602229, 2012;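 active means inhibition above the mean of all tested compounds plus 3 SD, cut at about 70% in these data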;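 further: 0% = DMSO with NR2E3 transfected cells and 100% = cells lacking NR2E3 construct; higher means lower luciferase signal from less NR2E3 corepressor binding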
Target sequence (Q9Y5X4 whole entry, looked up, the tested form may be a part): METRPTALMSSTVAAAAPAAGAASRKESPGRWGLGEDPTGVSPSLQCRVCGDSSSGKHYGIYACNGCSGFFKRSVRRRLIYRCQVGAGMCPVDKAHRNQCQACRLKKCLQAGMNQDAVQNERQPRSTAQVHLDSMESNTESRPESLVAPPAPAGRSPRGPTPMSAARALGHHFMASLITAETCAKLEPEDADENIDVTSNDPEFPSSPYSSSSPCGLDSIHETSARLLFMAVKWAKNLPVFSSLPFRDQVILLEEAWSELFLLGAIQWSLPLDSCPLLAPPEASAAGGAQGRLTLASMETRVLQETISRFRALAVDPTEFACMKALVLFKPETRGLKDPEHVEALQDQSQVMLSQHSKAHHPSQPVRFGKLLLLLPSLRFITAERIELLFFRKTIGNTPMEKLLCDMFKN
HIF act – HIF pathway transcriptional activators, primary screen, cell-based, U2OS HRE-luciferase, luminescence | U2OS HRE-luciferase reporter; normalized: DMSO 0%, desferrioxamine 100% | activation, % at 7.5 µM (by protocol) | 300,000 tested, 0.32% active | AID 1910, 2009;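 active means mean activation of at least 10% of the iron chelator positive control signal, with at least half of replicates also reaching 10%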
LMP1 NFkB inh – EBV LMP1-driven NF-kappaB luciferase reporter inhibitors, primary screen, cell-based, luminescence, single point. LMP1-induced NF-kappaB luciferase reporter cells. inhibition, % at 12.5 µM. 350,000 tested, 0.69% active; in the data active means inhibition above about 41%;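 further: 0% = neutral control wells and 100% = reference inhibitor control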
NR2E3 ag-2 – inhibitors of NR2E3-RetCOR corepressor binding, primary screen, NR2E3 agonist project, biochemical, TR-FRET, GST-NR2E3, biotin-RetCOR | Photoreceptor-specific nuclear receptor (Homo sapiens), Q9Y5X4 | 1536-well | inhibition of corepressor binding, % at 4.78 µM | 320,000 tested, 0.12% active;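 active means percent inhibition above the cutoff of mean plus 3 SD of all tested compounds, set per screening campaign, cut at about 20% in these data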;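 further: 0% = DMSO wells and 100% = biotin wells as full block of FRET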
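Assay system: NR2E3–RetCOR corepressor complex. Quantity: 1.35 nM GST-NR2E3. Buffer or medium: pH 7.5 Tris-based buffer. Reagent: biotinylated RetCOR corepressor at 7 nM final. Schedule: 5 h at 4 °C. Detection: TR-FRET, emission read at 617 and 671 nm. Replicates: one well per compound, singlicate testing.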
* marks the source's active call; other numbers are inactive results; / = no result shown. Rows were chosen to be rich in hits. Some 2% of all compounds tested hit in one or more screens of this group.

SMILES	TROY NFkB inh	NR2E3 ag-1	HIF act	LMP1 NFkB inh	NR2E3 ag-2
CCOC(=O)c1c(S(=O)(=O)N2c3ccccc3CC2C)c(C)n(C)c1C (configuration not stated)	8	-16	1	-8	3
C=CC[C@@H]1C=C(C)C[C@H](C)C[C@H](OC)[C@H]2O[C@@](O)(C(=O)C(=O)N3CCCC[C@H]3C(=O)O[C@H](/C(C)=C/[C@@H]3CC[C@@H](O)[C@H](OC)C3)[C@H](C)[C@@H](O)CC1=O)[C@H](C)C[C@@H]2OC	/	/	-1	/	1
O=S1(=O)Nc2c(ccc3cccnc23)-c2ccccc21	71*	102*	2	7	-2
N#Cc1c(N)n(CCOC(=O)c2cccc(Br)c2)c2nc3ccccc3nc12	69*	-10	0	0	0
C[C@@H]1CN([C@@H](C)CO)C(=O)c2cc(C#CC3CCCCC3)cnc2O[C@@H]1CN(C)S(=O)(=O)c1ccc(F)cc1	11	-12	/	-3	/
Cc1cccc(CS(=O)(=O)c2ncc(Cl)c(C(=O)NCc3ccccc3)n2)c1	63*	9	6	-8	0
O=C(NNC(=O)c1cc(-c2ccccc2)nc2ccccc12)Nc1cccc(Cl)c1	69*	14	0	2	0
Cc1ccc(NC(=O)C2=C(c3ccccc3)S(=O)(=O)CCS2(=O)=O)cc1	74*	16	0	93*	4
CC(C)n1nc(C(=O)Nc2cccc(S(=O)(=O)N3CCOCC3)c2)c2ccccc2c1=O	0	10	/	-2	-2
CSC1=NC=C(C#N)C2=NC(c3ccc(Cl)cc3)NN12 (configuration not stated)	-1	-20	/	/	/
Cc1ccc(NC(=O)C(C)N2C(=O)c3ccccc3C2=O)cc1S(=O)(=O)N1CCOCC1 (configuration not stated)	64*	20	/	-2	/
COCCN(CC(=O)Nc1cccc(C)c1C)C(=O)c1cc(-c2ccncc2)nc2ccccc12	11	4	/	-5	3
Cc1ccc(-c2cc(C(=O)NN3CCOCC3)c3cc(Br)ccc3n2)o1	-2	-8	0	15	4
CCCCn1c(=O)[nH]c(=O)c2c1nc(CN1C(=O)c3ccccc3S1(=O)=O)n2CCC	12	-21	0	10	4
COc1ccc(-c2nc3ncccn3c2Nc2ccccc2)cc1	-50	-34	0	-3	-4
OCCCNc1c2ccccc2nc2ccccc12	-121	-37	16*	-87	-4
FC(F)(F)c1cccc(Nc2cc(-c3ccccc3)nc3ncnn23)c1	-8	4	-1	4	-1
Cc1ccc(C(C)C)c(OCc2ccc(C(=O)N/N=C/c3cccc(O)c3O)cc2)c1	-31	-7	70*	24	1
Cc1ccc(S(=O)(=O)c2nc(Nc3ccccc3)sc2Cl)cc1	54*	4	0	-4	/
FC(F)(F)c1ccc(N2CCN(c3cc(-c4ccccc4)nc4ncnn34)CC2)nc1	67*	17	/	30	0
CC(C)CC(=O)NC(c1cccs1)c1ccc2cccnc2c1O (configuration not stated)	24	-44	68*	37	-1
Nc1cc(S(=O)(=O)Nc2ccccc2Cl)ccc1N1CCCC1	-13	18	-1	11	3
COc1ccc(CCNC(=O)CSC(=O)c2ccccc2)cc1OC	-6	-3	0	43*	0
COc1ccc(NC(=O)c2ccc(-c3ccccc3)cc2)cc1S(=O)(=O)N1CCOCC1	37	-11	-1	51*	0
COc1ccc(NS(=O)(=O)c2ccc(NC(=O)Cc3cccs3)cc2)cc1	65*	15	0	6	-2
SMILES	TROY NFkB inh	NR2E3 ag-1	HIF act	LMP1 NFkB inh	NR2E3 ag-2
COc1ccc2[nH]c3c(N4CC(C)OC(C)C4)ncnc3c2c1 (configuration not stated)	/	/	0	/	-4
COc1ccc(Cc2noc(=O)[nH]2)cc1	-9	1	/	1	/
Cc1ccc(O)c(C=Nc2cc(C)ccc2O)c1	22	-10	1	-15	-3
CC1(C)CC[C@]2(C(=O)O)CC[C@]3(C)C(=CC[C@@H]4[C@@]5(C)CC[C@H](O[C@@H]6O[C@H](C(=O)O)[C@@H](O)[C@H](O[C@@H]7OC[C@H](O)[C@H](O)[C@H]7O)[C@H]6O)C(C)(C)[C@@H]5CC[C@]43C)[C@@H]2C1	87*	31	/	-8	/
CCOc1ccc2[nH]c(C)cc(=O)c2c1	11	6	0	7	-2
COc1ccc(NC(=O)CN(C)CC(=O)NC2CCCCC2C)cc1 (configuration not stated)	-14	-1	/	13	3
